According to ChEMBL document CHEMBL1149898, “A biaryl xanthone derivative having axial chirality from Penicillium vinaceum” (J Nat Prod, 2008):
Values after ≈ are worked out from the molar mass of the structure shown. Active and inactive are the calls of the source. No cut-off for these calls is given here.

Columns and labels:
Paracentrotus lividus = test: Inhibition of sea urchin egg fertilization by sea urchin sperm assessed as inhibition of divided eggs by light microscopy; format: functional, organism-based
Outline: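 Eggs were rinsed, filtered and diluted in artificial seawater to 2000 eggs/mL. "Dry" sperm was diluted 1:50 in ASW, and 10 µL was added per 1 mL eggs at 20 °C. Compounds were in DMSO at 50 µg/mL, with DMSO-only controls. Eggs were cultured at room temperature with gentle agitation, and percent divided eggs was scored by light microscopy 30 min post-fertilization.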

[1] = system: Agrobacterium tumefaciens; test: Antitumor activity against Agrobacterium tumefaciens-induced 10 ppm crown gall tumor in potato tubers at […] after 21 days by crown gall tumor potato disk test; format: functional
Outline: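 Potato tubers were surface-sterilized in 1% NaOCl for 20 min and cut into 5 mm disks, 10 per 2% agar plate. A 48 h Agrobacterium tumefaciens culture, mixed with compound in DMSO at 10 or 100 µg/mL, was applied to each disk. Plates were kept at 28 °C for 21 days. Tumors per disk were counted; % inhibition = 100 − (mean tumors sample/mean control)×100.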

Escherichia coli = test: Antibacterial activity against Escherichia coli by disk diffusion test; format: functional, organism-based
Outline: (§1)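 Bacterial suspensions were grown 2–5 h to a suitable OD, diluted with water and swabbed evenly over agar. After the inoculum dried, disks carrying 10, 50, 100 and 200 µg of compound were applied. Plates were incubated overnight, and zone diameters around the disks were measured.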

Saccharomyces cerevisiae = test: Antifungal activity against Saccharomyces cerevisiae after 18 to 24 hrs by disk diffusion test; format: functional, organism-based
Outline: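 Diluted yeast inoculum was spread on 90 mm agar plates supplemented with 2% glucose and dried for 5–15 min. Disks loaded with 10, 50, 100 and 200 µg of compound were placed on top. Plates were incubated 18–24 h at 28 °C, then inhibition zone diameters were measured.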

Bacillus subtilis = test: Antibacterial activity against Bacillus subtilis by disk diffusion test; format: functional, organism-based; outline: as §1
Staphylococcus aureus = test: Antibacterial activity against Staphylococcus aureus by disk diffusion test; format: functional, organism-based; outline: as §1

SMILES: CC(=O)c1cc2c(=O)c3c(C(=O)O)c(O)c(O)cc3oc2c(C(C)=O)c1C1COc2cc(O)c(O)c(C(=O)O)c2C1=O (stereo not drawn)
- IC50 (Paracentrotus lividus): 0.71 µg/mL (≈ 1.23 µM)
- inhibition (INH) [1]: 12%
- Activity (Escherichia coli): inactive
- Activity (Saccharomyces cerevisiae): inactive
- Activity (Bacillus subtilis): inactive
- Activity (Staphylococcus aureus): inactive

SMILES: COc1oc2cc(O)c(O)c(C(=O)O)c2c(=O)c1-c1c(C(C)=O)cc2c(=O)c3c(C(=O)O)c(O)c(O)cc3oc2c1C(C)=O
- IC50 (Paracentrotus lividus): 0.05 µg/mL (≈ 0.0824 µM)
- inhibition (INH) [1]: 72%
- Activity (Escherichia coli): inactive
- Activity (Saccharomyces cerevisiae): inactive
- Activity (Bacillus subtilis): inactive
- Activity (Staphylococcus aureus): inactive

SMILES: CC(=O)c1cc2c(=O)c3c(C(=O)O)c(O)c(O)cc3oc2c(C(C)=O)c1-c1coc2cc(O)c(O)c(C(=O)O)c2c1=O [VINAXANTHONE]
- IC50 (Paracentrotus lividus): 0.12 µg/mL (≈ 0.208 µM)
- inhibition (INH) [1]: 67%
- Activity (Escherichia coli): inactive
- Activity (Saccharomyces cerevisiae): inactive
- Activity (Bacillus subtilis): inactive
- Activity (Staphylococcus aureus): inactive
